Data taken from ChEMBL document CHEMBL1155814, “Structure-activity correlations for beta-phenethylamines at human trace amine receptor 1” (Bioorg Med Chem, 2008).
Activity calls are given as the source filed them.

Assays:
Assay type in all cases: functional, cell-based
[1] = target: T1, Trace amine-associated receptor 1 (Homo sapiens) (UniProt Q96RJ0); assay: Agonist activity at human trace amine associated receptor 1 expressed in RD-HGA16 CHO-K1 cells coexpressed with Galpha16 protein assessed as internal calcium mobilization by calcium 3 assay relative to 2-phenylethanamine
T1 sequence (whole entry): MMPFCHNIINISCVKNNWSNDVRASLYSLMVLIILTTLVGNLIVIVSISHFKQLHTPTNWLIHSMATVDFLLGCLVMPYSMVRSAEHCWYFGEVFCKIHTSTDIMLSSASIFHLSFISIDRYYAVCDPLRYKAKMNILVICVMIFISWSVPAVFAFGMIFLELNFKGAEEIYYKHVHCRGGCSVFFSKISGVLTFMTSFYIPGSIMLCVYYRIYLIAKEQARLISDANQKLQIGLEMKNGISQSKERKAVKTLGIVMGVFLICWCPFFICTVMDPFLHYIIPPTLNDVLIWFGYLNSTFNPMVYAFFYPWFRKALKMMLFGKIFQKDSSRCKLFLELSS
In short: (§1)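 Unmodified human TAAR1 stably expressed in CHO cells carrying Galpha16 (RD-HGA16). Cells seeded at 30,000/well in HAM's F-12 with 10% FBS, 400 ug/mL hygromycin and 400 µg/mL geneticin, overnight at 37 °C, 5% CO2. Loaded 1 h at 37 °C with Calcium 3 dye at 1/3 kit strength. Fluorescence read from the bottom at 485/525 nm, 515 cutoff. Basal signal recorded 13 sec before compound addition. Compounds tested at 7–8 concentrations in duplicate. A six-point β-PEA curve was run on each plate.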

[2] = target: T2, Trace amine-associated receptor 1 (Homo sapiens, UniProt Q96RJ0); assay: (§2) Agonist activity at human trace amine associated receptor 1 expressed in RD-HGA16 CHO-K1 cells coexpressed with Galpha16 protein assessed as internal calcium mobilization by calcium 3 assay
T2 sequence (Q96RJ0 whole entry): T1 sequence (whole entry)
In short: as §1, with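 “strength.” for “strength. Fluorescence read from the bottom at 485/525 nm, 515 cutoff.”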

[3] = target: T2, Trace amine-associated receptor 1; assay: Agonist activity at human trace amine associated receptor 1 expressed in AV12-664 cells coexpressed with rat GalphaS protein assessed as cAMP accumulation
[4] = target: T1, Trace amine-associated receptor 1 (Homo sapiens); assay: Agonist activity at human trace amine associated receptor 1 expressed in AV12-664 cells coexpressed with rat […] protein assessed as cAMP accumulation relative to 2-phenylethanamine
[5] = target: T1, Trace amine-associated receptor 1 (Homo sapiens); assay: as §2
In short: as §1, with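 “strength.” for “strength. Fluorescence read from the bottom at 485/525 nm, 515 cutoff.”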

| Compound | Emax [1] [%] | EC50 [2] [µM] | EC50 [3] [nM] | Emax [4] [%] | Activity [5] |
| --- | --- | --- | --- | --- | --- |
| NCCc1ccccc1O | 90 | 0.614 |  |  |  |
| COc1ccc(OC)c(CCN)c1 | 69 | 2.01 |  |  |  |
| CN(C)CCc1ccccc1Br | 78 | 3.46 |  |  |  |
| NCCc1ccc([N+](=O)[O-])cc1 |  | 167 |  |  |  |
| CC(C)(C)c1ccc(CCN)cc1 |  | 5110 |  |  |  |
| NCCc1cccc(C(F)(F)F)c1 | 69 | 3.95 |  |  |  |
| CNCCc1ccccc1 | 69 | 0.387 | 250 | 93.4 |  |
| CNCCc1ccc(Br)cc1 | 60 | 6.54 |  |  |  |
| COc1cc(CCN)c(OC)cc1Br | 22 | 7.19 |  |  |  |
| CN(C)CCc1cccc(Br)c1 | 88 | 8.3 |  |  |  |
| NCC(c1ccccc1)c1ccccc1 | 70 | 3.4 |  |  |  |
| COc1cc(CCN)c(OC)cc1Cl | 30 | 3.75 |  |  |  |
| CN(C)CCc1ccccc1F | 75 | 1.29 |  |  |  |
| C[C@H](N)Cc1ccccc1 | 74 |  |  |  |  |
| C[C@@H](N)Cc1ccccc1 | 64 |  |  |  |  |
| NCCc1ccccc1Br | 89 | 0.057 |  |  |  |
| NCCc1ccc(C(F)(F)F)cc1 | 78 | 11.6 |  |  |  |
| NCCc1cccc(Cl)c1 | 105 | 0.189 |  |  |  |
| NCCc1ccc(F)cc1 | 81 | 0.74 |  |  |  |
| NCCc1ccc(Cl)c(Cl)c1 | 78 | 3.43 |  |  |  |
| CCc1cc(OC)c(CCN)cc1OC | 32 | 6.41 |  |  |  |
| NCCc1ccc(Cl)cc1 | 104 | 2.86 |  |  |  |
| CN(C)CCc1cccc(F)c1 | 78 | 4.32 |  |  |  |

| Compound | Emax [1] [%] | EC50 [2] [µM] | EC50 [3] [nM] | Emax [4] [%] | Activity [5] |
| --- | --- | --- | --- | --- | --- |
| NCCc1ccccc1Cl | 72 | 0.077 |  |  |  |
| NCCc1c(F)cccc1Cl | 94 | 0.312 |  |  |  |
| CN(C)CCc1ccccc1 |  | 100 | 1490 | 97.1 |  |
| NCCc1c(F)cc(O)cc1F | 103 | 0.767 |  |  |  |
| CNCCc1cccc(Br)c1 | 71 | 1.07 |  |  |  |
| COc1cccc(CCN)c1 | 73 | 1.44 |  |  |  |
| COc1cc(F)c(CCN)c(F)c1 | 90 | 1.4 |  |  |  |
| C[C@@H](CN)c1ccccc1 | 97 | 0.361 |  |  |  |
| Cc1ccc(C)c(CCN)c1 | 84 | 0.377 |  |  |  |
| NCCc1ccc(O)cc1 [TYRAMINE] | 91 | 0.731 |  |  |  |
| NCCc1cccc(F)c1 | 93 | 0.15 |  |  |  |
| CNCCc1ccccc1Br | 93 | 0.205 |  |  |  |
| NCCc1ccccc1F | 91 | 0.065 |  |  |  |
| CC(C)C(CN)c1ccccc1 (stereo unspecified) | 46 | 9.95 |  |  |  |
| CC(C)(CN)c1ccccc1 | 70 | 7.88 |  |  |  |
| Cc1ccccc1CCN | 97 | 0.355 |  |  |  |
| CNCCc1cccc(F)c1 | 88 | 0.53 |  |  |  |
| CN(C)CCc1ccccc1Cl | 79 | 0.687 |  |  |  |
| CN(C)CCc1ccc(F)cc1 | 71 | 19.1 |  |  |  |
| COc1ccccc1CCN | 95 | 0.144 |  |  |  |
| Cc1cccc(CCN)c1 | 93 | 0.638 |  |  |  |
| CN(C)CCc1cccc(Cl)c1 | 62 | 5.98 |  |  |  |
| CC(C)(N)Cc1ccccc1 [PHENTERMINE] | 68 | 5.47 |  |  |  |

| Compound | Emax [1] [%] | EC50 [2] [µM] | EC50 [3] [nM] | Emax [4] [%] | Activity [5] |
| --- | --- | --- | --- | --- | --- |
| N[C@@H]1C[C@H]1c1ccccc1 (relative stereo) | 72 | 1.51 |  |  |  |
| NCCc1cccc(Cl)c1Cl | 84 | 1.16 |  |  |  |
| CNCCc1ccc(F)cc1 | 63 | 1.04 |  |  |  |
| CCc1ccc(CCN)cc1 | 86 | 9.1 |  |  |  |
| C[C@H](CN)c1ccccc1 | 104 | 0.129 |  |  |  |
| NCCc1ccccc1I | 109 | 0.103 |  |  |  |
| CNCCc1ccc(Cl)cc1 | 67 | 7.43 |  |  |  |
| NCCc1c(Cl)cccc1Cl | 94 | 0.051 |  |  |  |
| CNCCc1ccccc1F | 75 | 0.117 |  |  |  |
| CNCCc1ccccc1Cl | 70 | 0.16 |  |  |  |
| NCCc1ccc(Br)cc1 | 98 | 1.54 |  |  |  |
| NCCc1cccc(Br)c1 | 75 | 0.398 |  |  |  |
| CN(C)CCc1ccc(Cl)cc1 | 43 | 630 |  |  |  |
| NCCc1ccc2c(c1)OCO2 | 63 | 5.03 |  |  |  |
| CNCCc1cccc(Cl)c1 | 77 | 0.501 |  |  |  |
| NCC1(c2ccccc2)CC1 | 79 | 5.05 |  |  |  |
| COc1cc(OC)c(OC)cc1CCN |  |  |  |  | inactive |
| Cc1ccc(CCN)cc1 | 96 | 4.38 |  |  |  |
| COc1cc(CCN)c(OC)cc1C | 36 | 6.48 |  |  |  |
| NCCc1ccccc1 [PHENETHYLAMINE] | 100 | 0.129 |  |  |  |
| CN(C)CCc1ccc(Br)cc1 | 40 | 24.4 |  |  |  |
| NCCc1cccc(O)c1 | 78 | 1.74 |  |  |  |
| COc1ccc(CCN)cc1 | 106 | 5.98 |  |  |  |
